Measurements from different studies.
Protocols differ between the studies behind these lines.
Target: RAC-alpha serine/threonine-protein kinase (AKT1, Homo sapiens, UniProt P31749)

Compound | effect on | action | method | concentration | measurement | result
CCN(CC)CCNC(=O)c1c(C)[nH]c(/C=C2\C(=O)Nc3ccc(F)cc32)c1C | cell-free assay | – | – | 0.5 µM | remaining signal | 105%
CNC(=O)c1cc(Oc2ccc(NC(=O)Nc3ccc(Cl)c(C(F)(F)F)c3)cc2)ccn1 | enzyme activity | inhibitor | – | 0.3 µM | inhibition | -6%
CC/C(=N\NC(=O)NCc1cccc(O)c1)c1ccc(O)c(C)c1O | enzyme activity | inhibitor | – | 0.1 µM | inhibition | 0.1%
Nc1nc(NC2CCCCC2)sc1C(=O)c1ccccc1 | enzyme activity | inhibitor | – | 10 µM | remaining activity | 85%
CSc1nc(C)c(-c2ccnc(Nc3ccc(N4CCOCC4)cc3)c2)[nH]1 | enzyme activity | inhibitor | – | 10 µM | inhibition | -2.9%
Cc1cc(NC(=O)c2cccc3cc(-c4cccc5[nH]nc(N)c45)ccc23)ccc1F | enzyme activity | inhibitor | – | 0.1 µM | activity vs control | 107%
O=C(Nc1cnn(-c2csc(C(=O)NC3COC3)c2)c1)Nc1c(F)cccc1Cl | enzyme activity | inhibitor | – | 5 µM | remaining activity | 105%
COc1cc(Cl)c(C(=O)N[C@@H](CN[C@H]2CC[C@@H](N)CC2)Cc2ccc(C#N)cc2)cc1-c1ccc(CN[C@H](C)c2ccc(C)cc2)o1 | enzyme activity | inhibitor | – | 1 µM | remaining activity | 85%
O=C(CSc1nc2nccnc2c(=O)n1CCc1ccccc1)Nc1nccs1 | enzyme activity | inhibitor | – | 10 µM | inhibition | 4%
Oc1cccc(-c2nc(N3CCOCC3)c3oc4ncccc4c3n2)c1 | cell-free assay | – | – | 0.5 µM | remaining signal | 95.3%
Cc1c[nH]c2nccc(Oc3c(F)cc(Nc4cc(Cl)nc(N)n4)cc3F)c12 | cell-free assay | – | competition with immobilised ligand | 0.1 µM | remaining binding | 100%
Cc1cnc(NC2CCOCC2)nc1-n1cnc(C(=O)NC(CN)c2cc(F)cc(Cl)c2)c1 (stereo not shown) | enzyme activity | inhibitor | radiometric | 1 µM | remaining activity | 89%
Cc1c(NC(=O)c2cc(C(N)=O)nc3cc(F)ccc23)c(C(F)(F)F)nn1Cc1ccc(C#N)cc1 | cell-free assay | – | competition with immobilised ligand | 1 µM | remaining binding | 91%
O=C1Nc2ccc(Cl)cc2C1=Cc1cc(Cl)c(O)c(Cl)c1 | cell-free assay | – | – | 0.5 µM | remaining signal | 97.9%
Cn1cnc(Br)c1C1=CN(c2ncnc3[nH]cnc23)CCS1 | enzyme activity | inhibitor | radiometric | 50 nM | inhibition | 26.5%
FC(F)(F)Oc1cccc(-c2cnc3ccc(-c4ccncc4)nn23)c1 | enzyme activity | inhibitor | radiometric | 1 µM | activity vs control | 90%
Cc1ccc(Nc2nccc(N(C)c3ccc4c(C)n(C)nc4c3)n2)cc1S(N)(=O)=O | enzyme activity | inhibitor | – | 10 µM | inhibition | 6%
CCS(=O)(=O)c1cc2cc(C[C@@](O)(CC(C)(C)c3ccc(F)cc3C(N)=O)C(F)(F)F)[nH]c2cn1 | cell-free assay | – | competition with immobilised ligand | 1 µM | remaining binding | 86%
Cc1ccc(C(=O)Nc2ccc(CN3CCN(C)CC3)c(C(F)(F)F)c2)cc1C#Cc1cnc2cccnn12 | enzyme activity | inhibitor | – | 23.5 nM | remaining activity | 65%

Compound | effect on | action | method | concentration | measurement | result
COc1cc(Nc2cnc(C#N)c(O[C@H](C)CN(C)C)n2)ncc1-c1cnn(C)c1 | enzyme activity | inhibitor | radiometric | 10 µM | remaining activity | 87%
Cc1ccc(NC(=O)c2ccc(C)c(C(F)(F)F)c2)cc1C#Cc1nn(C2CCC(O)CC2)c2ncnc(N)c12 (stereo not shown) | cell-free assay | – | – | 10 µM | remaining signal | 101%
CN(C)C1CCN(CC#Cc2nn(C3CCCC3)c3nc(NCc4ccccc4)ncc23)C1 (stereo not shown) | enzyme activity | inhibitor | FRET | 0.1 µM | inhibition | 4%
CN1CC(Oc2cnc(C#N)cc2-c2ccn3nc(NC(=O)C4CC4)cc3c2)C1 | enzyme activity | inhibitor | – | 1 µM | inhibition | -4%
FC(F)c1nc2ccccc2n1-c1nc(N2CCOCC2)nc(N2CCOCC2)n1 | enzyme activity | inhibitor | – | 10 µM | remaining activity | 123%
O=C(Nc1cnn(-c2csc(C(=O)NC3COC3)c2)c1)Nc1ccccc1Cl | enzyme activity | inhibitor | – | 5 µM | remaining activity | 95.4%
C[C@@H]1CCN(C(=O)CC#N)C[C@@H]1N(C)c1ncnc2[nH]ccc12 | cell-free assay | inhibitor | – | 0.5 µM | remaining signal | 90.3%
CNC(=O)Nc1ccc2c(c1)CC[C@@]21OC(=O)N(CC(=O)N(Cc2ccc(F)cc2)[C@@H](C)C(F)(F)F)C1=O | cell-free assay | – | competition with immobilised ligand | 1 µM | remaining binding | 91%
Nc1nc(Nc2ccc(S(N)(=O)=O)cc2)nn1C(=O)c1c(F)cccc1F | cell-free assay | – | – | 0.5 µM | remaining signal | 120%
Nc1c(C(=O)NCc2ccc(C(=O)NCCCC3CCCCC3)cc2)cnn1-c1ccccc1 | cell-free assay | – | competition with immobilised ligand | 0.1 µM | remaining binding | 100%
Nc1nc(Nc2ccccc2)sc1C(=O)c1c(F)cccc1F | enzyme activity | inhibitor | – | 10 µM | remaining activity | 84%
Cn1cncc1C1=CN(c2ncnc3[nH]cnc23)CCS1 | enzyme activity | inhibitor | radiometric | 2 µM | inhibition | 83.7%
CC1=C(C#N)[C@@H](c2ccc3[nH]nc(C)c3c2)C(C#N)=C(c2ccc(Cl)cc2)N1 | cell-free assay | – | competition with immobilised ligand | 1 µM | remaining binding | 100%
Nc1ncnc2occ(-c3ccc(NC(=O)Nc4cc(C(F)(F)F)ccc4F)cc3)c12 | cell-free assay | inhibitor | – | 20 µM | remaining signal | 100%
Cc1nc(C2CCN(C(=O)c3ccc(OC(F)(F)F)cc3N)CC2)c2ncc(N3CCN(C)CC3)cc2n1 | cell-free assay | – | competition with immobilised ligand | 1 µM | remaining binding | 100%
CNc1cccc2cc(C(=O)Nc3ccc(C(=O)O)cc3)c(=O)[nH]c12 | enzyme activity | inhibitor | – | 10 µM | inhibition | 2.2%
CN(C)C(=O)Cn1cc(-c2nc([C@@](C)(c3ccc(-c4cnc(N)nc4)cc3)C3CC3)no2)cn1 | cell-free assay | – | competition with immobilised ligand | 1 µM | remaining binding | 94%
COc1cc2ncnc(Nc3ccc(Oc4ccccc4)c(C)c3C)c2cc1OC | enzyme activity | inhibitor | – | 1 µM | inhibition | 2%
